The results in this text go back to ChEMBL document CHEMBL1154414, “In vitro and in vivo activities of T-705 against arenavirus and bunyavirus infections” (Antimicrob Agents Chemother, 2007).

In assay [1] the test system is Punta Toro virus. In words: Antiviral activity against 500 PFU Punta Toro virus Adames infected C57BL/6 mouse assessed as mean day of death at 75 mg/kg, po twice daily for 5 days administered 4 hrs before viral challenge. It counts as functional. In outline:
(§1)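 Groups of 15 mice (25–30 placebo) were inoculated subcutaneously with PTV. Drug in 0.4% carboxymethylcellulose was given by oral gavage twice daily.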

In assay [2] the test system is Junin virus. In words: Antiviral activity against Junin virus Candid-1 assessed as reduction of 1 log10 unit viral titer yields after 7 to 8 days. Type of assay: functional. The note with it: Mammarenavirus juninense.
Assay [3] has as its system Punta Toro virus. In words: Antiviral activity against 500 PFU Punta Toro virus Adames infected C57BL/6 mouse assessed as mean serum ALT levels at 25 mg/kg, po twice daily administered 4 hrs before viral challenge measured on day 4 of viral infection. Type of assay: functional. In outline: (§2)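 C57BL/6 mice received subcutaneous PTV, then oral gavage twice daily for 5–7 days. T-705 was given in 0.4% CMC and ribavirin in saline. Five mice per group (10 placebo) were killed on day 3 or 4, and serum was collected. ALT activity was measured by kinetic assay. Three sham-infected mice set baselines.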

Assay [4] relates to Punta Toro virus. The experiment in a line: Antiviral activity against 500 PFU Punta Toro virus Adames infected C57BL/6 mouse assessed as mean day of death at 200 mg/kg, po twice daily for 5 days administered 4 hrs before viral challenge. Type of assay: functional. In a few lines: as §1
The test system of assay [5] is Pichinde virus. The experiment in a line: Antiviral activity against Pichinde virus An 4763 infected Syrian golden hamster assessed as survival at 60 mg/kg, po twice daily for 7 days administered 4 hrs before viral-challenge. Type of assay: functional.
Assay [6] has as its system Pichinde virus. In words: Antiviral activity against Pichinde virus An 4763 infected Syrian golden hamster assessed as […] survival administered po twice daily for 7 days administered 4 hrs before viral-challenge. It counts as functional, organism-based.
The test system of assay [7] is Punta Toro virus. The experiment in a line: Antiviral activity against 500 PFU Punta Toro virus Adames infected C57BL/6 mouse assessed as mean serum ALT levels at 100 mg/kg, po twice daily administered 4 hrs before viral challenge measured on day 4 of viral infection. It counts as functional. In outline: (§3)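 Subcutaneous PTV infection was followed by oral gavage twice daily with drug suspended in 0.4% CMC. Serum was collected from 5 sacrificed mice per group (10 placebo) on day 3 or 4. ALT activity was measured by kinetic assay, and sham-infected mice set the baselines.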

Assay [8] concerns Punta Toro virus. In words: Antiviral activity against Punta Toro virus Adames infected Syrian golden hamster assessed as mean serum ALT levels at 15 mg/kg, po twice daily administered 4 hrs before viral challenge measured on day 4 of viral infection. It counts as functional.
Assay [9] concerns Punta Toro virus. The experiment in a line: Antiviral activity against 500 PFU Punta Toro virus Adames infected C57BL/6 mouse assessed as mean day of death at 25 mg/kg, po twice daily for 5 days administered 4 hrs before viral challenge. Type of assay: functional. In a few lines: as §1
Assay [10] deals with Punta Toro virus. In words: Antiviral activity against 500 PFU Punta Toro virus Adames infected C57BL/6 mouse assessed as mean day of death at 5 mg/kg, po twice daily for 5 days administered 4 hrs before viral challenge. Type of assay: functional. In outline:
as §1

In assay [11] the test system is Punta Toro virus. The experiment in a line: Antiviral activity against 500 PFU Punta Toro virus Adames infected C57BL/6 mouse assessed as mean day of death at 30 mg/kg, po twice daily for 5 days administered 4 hrs before viral challenge. It counts as functional. In outline: as §1
Assay [12] deals with Punta Toro virus. The experiment in a line: Antiviral activity against 500 PFU Punta Toro virus Adames infected C57BL/6 mouse assessed as mean viral titer per 0.1 g of liver at 200 mg/kg, po twice daily administered 4 hrs before viral challenge measured on day 4 of viral infection. It counts as functional. In a few lines: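 Mice were infected subcutaneously with PTV and dosed by oral gavage twice daily; 5 per group (10 placebo) were killed on day 3 or 4. Liver homogenate or serum was serially diluted onto triplicate LLC-MK2 monolayers, and CPE was read 6–8 days later. 50% endpoints gave log10 CCID50 per 0.1 g liver or 0.1 ml serum. Detection range was 2.8–9.5; undetectable samples were assigned <2.8.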

In assay [13] the test system is Punta Toro virus. In words: Antiviral activity against 500 PFU Punta Toro virus Adames infected C57BL/6 mouse assessed as mean serum ALT levels at 10 mg/kg, po twice daily administered 4 hrs before viral challenge measured on day 3 of viral infection. It counts as functional. In a few lines: as §3
Assay [14] deals with Punta Toro virus. In words: Antiviral activity against 500 PFU Punta Toro virus Adames infected C57BL/6 mouse assessed as protection against viral infection at 10 mg/kg, po twice daily for 5 to 7 days twice daily administered 4 hrs before viral challenge. It counts as functional. In a few lines:
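PTV was inoculated subcutaneously into mice in groups of 15 (25–30 placebo). Dosing was by oral gavage twice daily for 5–7 days, with T-705 suspended in 0.4% CMC and ribavirin in saline. Remaining animals were observed 21–28 days for survival and day of death. Test doses had first been checked for tolerance in uninfected animals.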

The test system of assay [15] is Punta Toro virus. The experiment in a line: Antiviral activity against Punta Toro virus Adames infected Syrian golden hamster assessed as inhibition of liver damage at 60 mg/kg, po twice daily administered 4 hrs before viral challenge measured on day 4 of viral infection. It counts as functional, organism-based. Details: dose 60 mg/kg.
The subject of assay [16] is Punta Toro virus. In words: Antiviral activity against 500 PFU Punta Toro virus Adames infected C57BL/6 mouse assessed as mean serum ALT levels at 75 mg/kg, po twice daily administered 4 hrs before viral challenge measured on day 4 of viral infection. Type of assay: functional. In outline:
as §2

Calls of active or inactive are those of the source. The rule behind the calls is not given here. Some results are limits rather than exact numbers.

Regarding `NC(=O)c1nc(F)cnc1O` [FAVIPIRAVIR], the Activity in assay [1] is more than 21 days; in assay [3], 69 IU/L; in [4], 8 days; in assay [5], 90%; in [6], “Dose-dependent effect”; in [7] it was 33 IU/L. The Activity in assay [8] is 204 IU/L; in assay [9], more than 21 days; in [10] it was 4.9 days; in assay [11], more than 21 days; in [13], 501 IU/L; in assay [14], 90%. In addition, the EC90 in [2] came to 7 µM. In [12], the log10CCID50 was less than 2.8. Moreover, the result in assay [15] was Active.

For `NC(=O)c1ncn([C@@H]2O[C@H](CO)[C@@H](O)[C@H]2O)n1` [RIBAVIRIN], the Activity in assay [16] is listed as 38 IU/L.

The EC90 is the point of the concentration-response curve where the effect stands at 90%.
